# From article PMC9177960 (Nucleic Acids Research, 2022)
# T1: MurR (Escherichia coli, UniProt P77245)
# T1 sequence (P77245 1-285): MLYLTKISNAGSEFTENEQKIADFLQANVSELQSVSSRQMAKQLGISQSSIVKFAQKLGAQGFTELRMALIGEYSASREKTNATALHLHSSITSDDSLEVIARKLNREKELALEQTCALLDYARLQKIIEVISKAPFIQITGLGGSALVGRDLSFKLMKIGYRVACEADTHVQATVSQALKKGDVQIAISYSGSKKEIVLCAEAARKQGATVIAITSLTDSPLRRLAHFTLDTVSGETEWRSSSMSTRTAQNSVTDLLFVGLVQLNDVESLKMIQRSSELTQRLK
# T2: MurR/operator DNA complex (Escherichia coli, UniProt P77245)
# T2 sequence (P77245 1-285): T1 sequence (P77245 1-285)
# B1: truncated protein MurRT2 (D95 to K285) (domain or fragment, Escherichia coli MG1655, UniProt P77245 95-285, looked up)
# chain: DDSLEVIARKLNREKELALEQTCALLDYARLQKIIEVISKAPFIQITGLGGSALVGRDLSFKLMKIGYRVACEADTHVQATVSQALKKGDVQIAISYSGSKKEIVLCAEAARKQGATVIAITSLTDSPLRRLAHFTLDTVSGETEWRSSSMSTRTAQNSVTDLLFVGLVQLNDVESLKMIQRSSELTQRLK
# B2: full-length MurR (natural protein, Escherichia coli MG1655, UniProt P77245 1-285, looked up)
# chain: T1 sequence (P77245 1-285)
# What was measured:
# [1] = tested on: MurR binding to the operator site; settings: previous studies; cited from earlier work
# mutant MurR proteins = experiment: ITC binding of GlcNAc-6-P to mutant MurR proteins; parameters: species or system Escherichia coli; settings: mutant proteins of Supplementary Figure S14A and B
# Outline: (§1)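 MurR (wild type or point mutant) was expressed from pET28a in E. coli BL21(DE3), His6-tag removed with HRV3C, and gel-filtered. Protein at 50 µM in the cell; ligand at 500 µM in the syringe. Both were in 100 mM NaCl, 10 mM Tris-HCl pH 7.5, 1 mM DTT. Run at 25 °C, stirring 750 rpm, 120 s between injections. Data background-subtracted to give association constants; triplicate runs.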
# MurR = target: T1, MurR; experiment: ITC binding between MurR and ligands
# Outline: as §1
# [2] = target: T2, MurR/operator DNA complex; experiment: EMSA of MurR with murR-murQ intergenic region DNA; type: biochemical; settings: for effect on MurR-DNA binding at high concentration: EMSA, 1, 10, 20, 40 mM, effect of GlcNAc-6-P at 40 mM
# [3] = tested on: MurR-controlled eGFP expression (pUC19-murR-eGFP); experiment: CFPS eGFP fluorescent quantitation assay, WT MurR; type: biochemical, Escherichia coli; settings: plasmid 5.8 nM, protein 1:100 molar ratio, different ligand concentrations
# Outline: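 Reporter plasmid: T7 promoter, RBS, eGFP coding sequence and the murQ–murR intergenic region. MurR proteins were expressed in E. coli BL21(DE3) with an N-terminal His6 tag, which was cleaved off by HRV3C protease, then purified by size exclusion. In cell-free protein synthesis, 5.8 nM plasmid was mixed with protein at a 1:100 plasmid:protein molar ratio and graded MurNAc-6-P or GlcNAc-6-P. eGFP fluorescence was read on a real-time PCR instrument, in triplicate.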
# [4] = tested on: mutant MurR proteins/promoter DNA complexes; experiment: EMSA of mutant MurR proteins with promoter DNA; type: biochemical, Escherichia coli; settings: all MurR proteins (WT and mutants) at the tested concentrations
# crystal structure = target: the molecule itself; experiment: crystal structure
# SEC + AUC = target: the molecule itself; experiment: SEC + AUC
molecule,measurement,setting,value
"CC(=O)N[C@H]1C(O)O[C@H](COP(=O)(O)O)[C@@H](O)[C@@H]1O (stereo partly shown) [GlcNAc-6-P, N-acetylglucosamine-6-phosphate]",effect on MurR binding to the operator,[1],no effect
same,association constant (Ka) values compared with WT MurR,mutant MurR proteins,Smaller
same,Kd,MurR,17.6 µM
same,relief of the retardation of DNA migration,"[2]; EMSA, 200 nM MurR, ligand 1, 10, 100, 1000 μM",negligible
same,effect on MurR-DNA binding at high concentration,[2],a certain portion of the DNA was dissociated from MurR
same,effect on eGFP fluorescence,[3],made no visible difference
same,sensitivity of MurR/DNA complexes to ligand,[4],insensitive
"CC(=O)N[C@@H]1[C@@H](O)[C@H](O)[C@@H](CO)O[C@H]1O [GlcNAc, N-acetylglucosamine]",effect on MurR binding to the operator,[1],no effect
same,interaction with MurR in ITC,MurR; ligand titrated into WT MurR,no interaction
CC(=O)N[C@H]1C(O)O[C@H](CO)[C@@H](O)[C@@H]1O[C@H](C)C(=O)N[C@@H](C)C(=O)N[C@H](CCC(=O)O)C(N)=O (mixture of isomers) [muramyl dipeptide],effect on MurR binding to the operator,[1],no effect
O=S(=O)([O-])[O-].[Na+].[Na+] [sodium sulfate],effect on MurR-DNA binding at high concentration,[2],not affected
B1,binding result,crystal structure,binds
B2,stoichiometry N,SEC + AUC,4
